Measured values taken from ChEMBL document CHEMBL4402584, “Lead Optimization of Phthalazinone Phosphodiesterase Inhibitors as Novel Antitrypanosomal Compounds” (J Med Chem, 2020).

Key:
[1] = biological target: 3',5'-cyclic-AMP phosphodiesterase 4D (Homo sapiens, UniProt Q08499); experiment: Inhibition of human PDE4D2 expressed in Escherichia coli BL21 (DE3) using cAMP as substrate by PDELight HTS cAMP phosphodiesterase Kit based
Outline: (§1)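 Recombinant catalytic domains, His-tag purified, then ion exchange and size exclusion, were tested with the PDELight HTS cAMP kit in stimulation buffer (50 mM Hepes, 100 mM NaCl, 10 mM MgCl2, 0.5 mM EDTA, 0.05 mg/ml BSA, pH 7.5). Dose-response curves gave Ki, expressed as pKi = −log10(Ki ÷ 1000000).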

[2] = Metabolic stability in mouse microsomes assessed as compound remaining at 5 uM incubated for 30 mins by UPLC-MS/MS analysis; type: ADME, Microsome; details: for remaining at 0.5 h, 5 µM: read-out: Stability; for Stability: 0.5 h, 5 µM
Outline: (§2)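 Compound at 5 µM incubated with 0.5 mg/mL male liver microsomes in potassium phosphate buffer, started with 1 mM NADPH (CYP phase I). Aliquots quenched in cold acetonitrile containing tolbutamide, centrifuged at 4 °C, supernatant analysed by LC-MS. Results given as % parent remaining relative to time 0; mean of at least two experiments; diclofenac as control.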

[3] = Cytotoxicity against human MRC5 SV2 cells assessed as reduction in cell viability incubated for 72 hrs by resazurin dye based fluorimetric assay; details: MRC-5 SV2, 72 h
Outline: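 MRC-5 SV2 fibroblasts grown in Earl's MEM with 5% FBSi, L-glutamine and bicarbonate; 1×10^4 cells/well treated 72 h at 37 °C, 5% CO2; resazurin viability read fluorimetrically (ex 550, em 590 nm). Five 4-fold dilutions from a 64 µM top concentration; IC50 derived from % viability reduction vs untreated wells; tamoxifen as reference.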

Trypanosoma brucei = experiment: Antitrypanosomal activity against Trypanosoma brucei Squib 427 assessed as reduction in parasite growth incubated for 72 hrs by resazurin dye based fluorimetric analysis; type: functional, organism-based; details: Squib 427, 72 h
[4] = biological target: T1, Class 1 phosphodiesterase PDEB1 (Trypanosoma brucei, UniProt Q8WQX9); experiment: Inhibition of Trypanosoma brucei PDEB1 (565 to 918 residues) expressed in Escherichia coli BL21 (DE3) using cAMP as substrate by PDELight HTS cAMP phosphodiesterase Kit based; outline: as §1
T1 sequence (Q8WQX9 whole entry): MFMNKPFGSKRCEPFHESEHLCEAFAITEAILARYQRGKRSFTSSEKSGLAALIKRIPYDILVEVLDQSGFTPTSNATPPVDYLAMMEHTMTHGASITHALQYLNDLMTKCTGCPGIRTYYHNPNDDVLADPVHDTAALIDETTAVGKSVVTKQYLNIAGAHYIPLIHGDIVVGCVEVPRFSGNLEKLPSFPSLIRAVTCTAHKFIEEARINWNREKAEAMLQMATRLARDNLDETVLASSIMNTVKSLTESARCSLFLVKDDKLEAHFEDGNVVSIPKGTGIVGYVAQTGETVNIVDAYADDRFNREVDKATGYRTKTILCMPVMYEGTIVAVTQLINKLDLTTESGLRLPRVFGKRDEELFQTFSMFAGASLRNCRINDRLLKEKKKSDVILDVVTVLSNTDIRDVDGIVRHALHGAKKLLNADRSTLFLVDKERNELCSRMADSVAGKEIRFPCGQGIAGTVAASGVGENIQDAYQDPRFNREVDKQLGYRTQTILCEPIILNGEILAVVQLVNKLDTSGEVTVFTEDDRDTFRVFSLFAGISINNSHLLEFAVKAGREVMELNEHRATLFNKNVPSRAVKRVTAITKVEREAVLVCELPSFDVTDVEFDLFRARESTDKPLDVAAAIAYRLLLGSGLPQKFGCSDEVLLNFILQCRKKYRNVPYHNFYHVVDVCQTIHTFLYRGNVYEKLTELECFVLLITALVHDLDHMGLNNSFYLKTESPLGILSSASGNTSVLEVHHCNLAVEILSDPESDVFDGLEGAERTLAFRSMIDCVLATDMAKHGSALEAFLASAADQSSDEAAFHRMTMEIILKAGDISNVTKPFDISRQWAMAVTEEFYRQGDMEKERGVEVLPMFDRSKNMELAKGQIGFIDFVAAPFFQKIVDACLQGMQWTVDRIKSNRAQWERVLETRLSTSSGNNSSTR

[5] = Metabolic stability in human microsomes assessed as compound remaining at 5 uM incubated for 30 mins by UPLC-MS/MS analysis; type: ADME, Microsome; details: for Stability: 0.5 h, 5 µM; outline: as §2

Chain of 3',5'-cyclic-AMP phosphodiesterase 4D (Q08499 whole entry, the tested form may be a part): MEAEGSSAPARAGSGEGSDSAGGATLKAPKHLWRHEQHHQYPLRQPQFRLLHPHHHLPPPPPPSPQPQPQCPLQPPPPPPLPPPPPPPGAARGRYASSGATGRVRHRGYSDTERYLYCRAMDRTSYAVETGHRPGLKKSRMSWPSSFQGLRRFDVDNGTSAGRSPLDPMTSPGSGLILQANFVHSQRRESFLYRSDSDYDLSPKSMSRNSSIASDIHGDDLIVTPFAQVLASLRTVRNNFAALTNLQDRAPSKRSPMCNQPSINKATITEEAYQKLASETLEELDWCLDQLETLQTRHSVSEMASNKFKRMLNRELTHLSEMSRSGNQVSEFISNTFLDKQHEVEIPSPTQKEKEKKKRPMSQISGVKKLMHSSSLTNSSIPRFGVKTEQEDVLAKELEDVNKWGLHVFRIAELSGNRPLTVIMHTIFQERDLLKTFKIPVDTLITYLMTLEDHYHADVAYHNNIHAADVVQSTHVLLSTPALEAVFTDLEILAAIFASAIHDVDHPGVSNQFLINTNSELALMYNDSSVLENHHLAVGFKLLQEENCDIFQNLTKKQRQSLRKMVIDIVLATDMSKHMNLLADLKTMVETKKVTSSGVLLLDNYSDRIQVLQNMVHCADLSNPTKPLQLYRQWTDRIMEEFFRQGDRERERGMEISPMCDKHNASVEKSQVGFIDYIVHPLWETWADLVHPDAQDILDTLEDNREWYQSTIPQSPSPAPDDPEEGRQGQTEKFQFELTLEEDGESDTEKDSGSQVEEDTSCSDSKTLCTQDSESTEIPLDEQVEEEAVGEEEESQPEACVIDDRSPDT

SMILES	Ki [1]	remaining at 0.5 h, 5 µM [2]	IC50 [3]	IC50 (Trypanosoma brucei)	Ki [4]	Stability [5]	Stability [2]	remaining at 0.5 h, 5 µM ([5]; read-out: Stability)
COc1ccc(C2=NN(C3CCN(C(=O)CN4C(=O)CC(C)(C)CC4=O)CC3)C(=O)[C@@H]3CC=CC[C@H]23)cc1OC	0.123 nM	6.7%	44700 nM	447 nM	43.7 nM	Stable	–	–
COc1ccc(C2=NN(C3CCN(C(=O)CN4C(=O)CC(C)(C)CC4=O)CC3)C(=O)[C@@H]3CCCC[C@H]23)cc1OC	0.162 nM	–	56200 nM	1950 nM	85.1 nM	Stable	Stable	–
O=C1[C@@H]2CC=CC[C@@H]2C(c2ccc(O)c(O)c2)=NN1C1CCN(c2ncnc3ccsc23)CC1	63.1 nM	–	25100 nM	5130 nM	891 nM	–	–	–
COc1ccc(C2=NN(C3CCN(C(=O)CN4C(=O)CC5(CCCCC5)CC4=O)CC3)C(=O)[C@@H]3CC=CC[C@H]23)cc1OC	0.155 nM	–	31600 nM	479 nM	30.9 nM	Stable	Stable	–
O=C(CN1C(=O)CC2(CCCCC2)CC1=O)N1CCC(N2N=C(c3ccc(F)c(F)c3)[C@H]3CCCC[C@H]3C2=O)CC1	–	–	64600 nM	7590 nM	> 6920 nM	Stable	Stable	–
COc1ccc(C2=NN(C3CN(c4ncnc5ccsc45)C3)C(=O)[C@@H]3CC=CC[C@H]23)cc1OC	0.562 nM	–	64600 nM	15100 nM	288 nM	–	–	–
COc1ccc(C2=NN(C3CCN(C(=O)CN4C(=O)CC(C)C4=O)CC3)C(=O)[C@@H]3CC=CC[C@H]23)cc1OC (stereo partly drawn)	0.17 nM	–	64600 nM	1820 nM	75.9 nM	–	–	–
COc1ccc(C2=NN(C3CN(c4nc(N)nc5sccc45)C3)C(=O)[C@@H]3CC=CC[C@H]23)cc1OC	1.17 nM	–	64600 nM	7760 nM	275 nM	–	–	–
COc1ccc(C2=NN(C3CN(C(=O)CN4C(=O)CC5(CCCC5)CC4=O)C3)C(=O)[C@@H]3CC=CC[C@H]23)cc1OC	0.676 nM	–	64600 nM	2510 nM	170 nM	–	–	–
COc1ccc(C2=NN(C3CCN(c4nc(N)nc5sccc45)CC3)C(=O)[C@@H]3CC=CC[C@H]23)cc1Cl	30.2 nM	–	64600 nM	2000 nM	832 nM	–	–	–
COc1ccc(C2=NN(C3CN(C(=O)CN4C(=O)CC5(CCCCC5)CC4=O)C3)C(=O)[C@@H]3CC=CC[C@H]23)cc1OC	0.851 nM	–	64600 nM	1150 nM	91.2 nM	Stable	Stable	–
COc1ccc(C2=NN(C3CCN(c4nc(N)nc5sccc45)CC3)C(=O)[C@@H]3CCCC[C@H]23)cc1OC	0.661 nM	–	28800 nM	955 nM	93.3 nM	–	–	–
COc1ccc(C2=NN(C3CCN(c4nc(N)c5sccc5n4)CC3)C(=O)[C@@H]3CC=CC[C@H]23)cc1OC	0.676 nM	–	64600 nM	1780 nM	339 nM	Stable	Stable	–
O=C1[C@@H]2CC=CC[C@@H]2C(c2ccc(F)c(F)c2)=NN1C1CCN(c2ncnc3ccsc23)CC1	–	–	38000 nM	13200 nM	> 5620 nM	Stable	Stable	–
COc1ccc(C2=NN(C3CCN(C(=O)CN4C(=O)CC(Cc5ccccc5)C4=O)CC3)C(=O)[C@@H]3CC=CC[C@H]23)cc1OC (stereo partly drawn)	0.316 nM	–	64600 nM	64600 nM	97.7 nM	–	–	–
CC1(C)CC(=O)N(CC(=O)N2CCC(N3N=C(c4ccc(OC(F)F)c(OC(F)F)c4)[C@H]4CCCC[C@H]4C3=O)CC2)C(=O)C1	–	–	64600 nM	6460 nM	> 1580 nM	Stable	Stable	–
COc1ccc(C2=NN(C3CCN(c4nc(N)nc5ccccc45)CC3)C(=O)[C@@H]3CC=CC[C@H]23)cc1OC	0.155 nM	–	7760 nM	813 nM	24.5 nM	–	–	–
CC1(C)CC(=O)N(CC(=O)N2CCC(N3N=C(c4ccc(OC(F)F)c(OC(F)F)c4)[C@H]4CC=CC[C@H]4C3=O)CC2)C(=O)C1	0.302 nM	–	64600 nM	1000 nM	407 nM	–	–	–
O=C(CN1C(=O)CC2(CCCCC2)CC1=O)N1CCC(N2N=C(c3ccc(OC(F)F)c(OC(F)F)c3)[C@H]3CC=CC[C@H]3C2=O)CC1	1.62 nM	–	64600 nM	7590 nM	776 nM	–	–	–
COc1ccc(C2=NN(C3CCN(C(=O)CN4C(=O)CCC4=O)CC3)C(=O)[C@@H]3CC=CC[C@H]23)cc1OC	0.0617 nM	43%	64600 nM	1860 nM	20.9 nM	–	–	89%
O=C1[C@@H]2CC=CC[C@@H]2C(c2ccc(OC(F)F)c(OC(F)F)c2)=NN1C1CCN(c2ncnc3ccsc23)CC1	–	–	64600 nM	6760 nM	> 2140 nM	Stable	Stable	–
COc1ccc(C2=NN(C3CN(C(=O)CN4C(=O)CC(C)(C)CC4=O)C3)C(=O)[C@@H]3CC=CC[C@H]23)cc1OC	0.389 nM	–	64600 nM	1820 nM	102 nM	–	–	–
CC1(C)CC(=O)N(CC(=O)N2CCC(N3N=C(c4ccc(F)cc4)[C@H]4CC=CC[C@H]4C3=O)CC2)C(=O)C1 (relative stereo)	0.12 nM	–	29500 nM	64600 nM	77.6 nM	–	–	–
O=C(CN1C(=O)CC2(CCCCC2)CC1=O)N1CCC(N2N=C(c3ccc(F)c(F)c3)[C@H]3CC=CC[C@H]3C2=O)CC1 (relative stereo)	–	–	64600 nM	33100 nM	> 4570 nM	Stable	Stable	–
Nc1nc(N2CCC(N3N=C(c4ccc(F)cc4)[C@H]4CC=CC[C@H]4C3=O)CC2)c2ccsc2n1 (relative stereo)	–	–	64600 nM	2090 nM	> 9330 nM	Stable	Stable	–
Nc1nc(N2CCC(N3N=C(c4ccc(F)c(F)c4)[C@H]4CC=CC[C@H]4C3=O)CC2)c2ccsc2n1 (relative stereo)	–	–	64600 nM	1910 nM	> 8320 nM	Stable	Stable	–
